From PubChem
ADAM10 inh = inhibits human ADAM10. O14672. inhibition, % at 7 µM. recombinant ADAM10, EDANS/DABCYL FRET peptide cleavage, 3 h. 0.62% of 370,000 active. AID 720582;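 active means inhibition above a per-campaign cutoff equal to the mean of compounds falling between control-based bounds plus 3 SD, cut at about 20% in these data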;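 further: 0% = DMSO wells while the 100% control is not disclosed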
Target sequence (O14672 214-748 limits assumed): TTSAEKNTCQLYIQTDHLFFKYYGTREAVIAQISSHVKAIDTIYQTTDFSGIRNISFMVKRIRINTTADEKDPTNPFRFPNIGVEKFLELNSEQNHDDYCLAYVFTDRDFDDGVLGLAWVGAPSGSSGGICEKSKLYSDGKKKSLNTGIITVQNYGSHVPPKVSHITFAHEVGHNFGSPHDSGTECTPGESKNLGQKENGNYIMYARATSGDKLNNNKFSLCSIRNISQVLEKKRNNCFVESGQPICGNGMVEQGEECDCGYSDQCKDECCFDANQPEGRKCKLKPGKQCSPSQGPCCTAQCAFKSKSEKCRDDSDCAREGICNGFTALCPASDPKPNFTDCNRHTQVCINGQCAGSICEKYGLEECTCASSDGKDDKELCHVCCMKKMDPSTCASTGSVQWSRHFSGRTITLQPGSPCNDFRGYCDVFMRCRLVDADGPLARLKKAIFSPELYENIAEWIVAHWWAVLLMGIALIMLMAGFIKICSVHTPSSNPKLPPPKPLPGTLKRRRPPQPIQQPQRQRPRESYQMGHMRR
ADAM17 inh = inhibits human ADAM17 | AID 720648 | P78536 | recombinant ADAM17, EDANS/DABCYL FRET peptide cleavage | inhibition, % at 6.95 µM | 0.83% of 370,000 active;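 active means inhibition above the mean of compounds lying between control limits plus 3 SD, set per campaign, cut at about 8.5% in these data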;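 further: 0% = DMSO-only wells as the low control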
MT1-MMP act inh = MT1-MMP (human) activation inhibition; 0.061% of 360,000 active; AID 651647; HT1080 RFP-PRO-GFP cells, GFP/RFP ratio fluorescence, overnight; percent of plate control window, DMSO zero; GFP/RFP ratio change, % at 20 µM;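 active means GFP/RFP ratio change of at least 30% with cell ATP level not reduced by more than half and red fluorescence within 50% of control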
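Read-out: GFP/RFP fluorescence ratio; Test system: RFP-PRO-GFP reporter HT1080 cells; Compound dosing: single-point 20 µM compound, 1% DMSO; Times: overnight compound exposure at 37 °C.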
NR3A LBD binder = modulators (binders) of human NR3A ligand-binding domain; NR3A LBD differential scanning fluorimetry, Tm shift; 0% = protein alone, 100% = glycine-bound protein; Tm shift relative to glycine control, % at 25 µM; 2.5% of 340,000 active;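 active means melting temperature shift of at least 10% of the positive control shift, at one fixed dose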
MPTP block = permeability transition pore inhibition; AID 602449; 1.4% of 360,000 active; isolated mouse mitochondria, Ca2+ swelling absorbance, 30 min; inhibition, % at 10 µM;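 active means inhibition of 50% or more, scaled per plate between neutral and stimulator controls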;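 further: 0% = DMSO wells given calcium and 100% = 1 mM EGTA wells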
SKN-1 inh = C. elegans SKN-1 inhibition. C. elegans VP596 Pgst-4::GFP/RFP ratio, acrylamide-induced, 24 h. inhibition, % at 21.8 µM. 0.49% of 360,000 active;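 active means interference check ratio from 0.5 to 1.5 plus GFP to RFP signal ratio inhibition reaching or exceeding a fixed threshold, cut at about 30% in these data, passing the limit was not always enough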
Numbers without * were called inactive; . = no result shown. The list is not random: actives were taken first. Their share in the collection is about 4.7%.

SMILES | ADAM10 inh | ADAM17 inh | MT1-MMP act inh | NR3A LBD binder | MPTP block | SKN-1 inh
Cc1ccnc(NC(=O)CN2C(=O)c3ccccc3S2(=O)=O)c1 | -3 | -5 | 5 | 1 | -2 | 1
O=C1C2=C(NC(=S)NC2c2ccc(Cl)cc2)NC(c2ccc(Cl)cc2)N1c1ccc(Cl)cc1 (centres undefined) | -1 | -1 | 3 | 22* | 2 | -7
Cc1nc2c3ccccc3nc(NNC(=O)CCC(=O)N3CCC(C)CC3)n2n1 | 2 | 0 | 3 | 0 | -1 | -16
COc1cc(NC(=O)c2ccnc(N)c2)cc(C(=O)Nc2cccc(C(F)(F)F)c2)c1 | 2 | 0 | 7 | 13* | 0 | 11
Cc1ccc(/C=C2\SC(=S)N(CCCC(=O)Nc3nccs3)C2=O)cc1 | 3 | 1 | 1 | 10* | 2 | 14
Nc1cc2c(cc1Cl)-c1ccc(Cl)cc1C2 | 10 | 3 | -2 | 30* | 1 | 30
CC(=O)c1c(C)[nH]c(C(=O)COC(=O)c2c(C)noc2C)c1C | 6 | 0 | 7 | 0 | 1 | 2
CC/C(Cc1ccccc1)=N\NC(=O)c1cc(C)oc1C | -3 | 0 | 5 | -3 | 0 | 2
N/C(=N\OC(=O)c1ccc(Cl)c(Cl)c1)c1ccccn1 | 10 | 1 | -2 | 8 | 0 | 35*
O=C(Nc1nc(-c2ccccc2)cs1)c1ccco1 | 4 | -4 | 7 | -21 | 2 | 8
COc1ccc2cc(N3CCCC3=O)ccc2c1 | -11 | -6 | 3 | -1 | -1 | 41*
CCn1c(=O)c([N+](=O)[O-])c(N2CCOCC2)c2ccccc21 | -1 | -1 | 1 | 0 | 1 | 7
Nc1cc(C(=O)O)c(N)c2c1C(=O)c1ccccc1C2=O | . | . | 2 | -4 | 11 | 43*
O=C(Nc1ccc(Cl)cc1Cl)c1ccc(Br)o1 | -2 | -3 | 1 | 2 | 0 | 36*
CCn1c(SC)nc2cc(S(=O)(=O)N3CCCCC3)ccc21 | -3 | -7 | -2 | 1 | -1 | -3
O=C(CCc1ccccc1)NCC(c1ccco1)N1CCc2ccccc21 (centres undefined) | 3 | 1 | -1 | 2 | -1 | 19
COC(=O)[C@@H](Cc1ccccc1)NC(=O)NCCc1c[nH]c2ccccc12 | 0 | -1 | 2 | -3 | 0 | 12
O=C(/C=C/c1ccc(Br)cc1)c1ccc(NC(=O)c2ccco2)cc1 | -3 | -1 | 2 | 24* | 1 | 8
O=C(Nc1ccc(Cl)c(Cl)c1)Nc1ccccc1C(=O)O | -40 | -13 | -5 | 18* | 28 | 7
COc1ccc(CNCCC(c2ccccc2)C2CCOC(C)(C)C2)cc1 (centres undefined) | -7 | -3 | -4 | 3 | 13 | -5
COc1ccc(-c2ncccc2OC(=O)C23CC4CC(CC(C4)C2)C3)cc1 | -144 | -42 | 1 | 16* | 1 | 0
C/C(=N/NS(=O)(=O)c1ccc(C)cc1C)c1c[nH]c2ccccc12 | -3 | -2 | 6 | 11* | 2 | -15
COc1ccc(CCNC(=O)/C=C/c2ccc(OC)c(S(=O)(=O)N3CCOCC3)c2)cc1 | 2 | -4 | -8 | -1 | 2 | -1
COc1ccc(-c2ccnc(SCC(=O)c3ccc(Cl)cc3)n2)cc1 | 5 | 0 | -1 | -6 | 2 | 14
CCN(CC)S(=O)(=O)c1cccc(NC(=O)CC2CCCC2)c1 | 0 | 0 | 4 | -2 | 1 | 10
SMILES | ADAM10 inh | ADAM17 inh | MT1-MMP act inh | NR3A LBD binder | MPTP block | SKN-1 inh
COC(=O)c1scc(S(=O)(=O)C(C)(C)C)c1N | -26 | -9 | 2 | 1 | 2 | 6
COc1ccc(OC)c(C(=O)c2ccccc2)c1 | 2 | -1 | 9 | . | 0 | 10
C/C(=N\NC(=O)c1cccc(N/N=C(\C)c2cc(O)ccc2O)c1)c1cc(O)ccc1O | 7 | 4 | -1 | 14* | 1 | 11
CCOC(=O)c1c(N)sc2c(NC(C)=O)cccc12 | 1 | -5 | 0 | 31* | -1 | -14
CCc1ccc(NC(=O)c2ccc(NC3=NC4CS(=O)(=O)CC4S3)cc2)cc1 (centres undefined) | 6 | -1 | 1 | 13* | 0 | -16
COC(=O)N1C(=O)[C@@](c2ccccc2)(C(C)C)N1C(=O)OC | . | . | -2 | -3 | 1 | -19
COC(=O)c1cc2sccc2n1Cc1ccc(C)cc1 | -6 | -4 | -8 | 1 | 2 | 38*
CN1c2ccccc2C(O)=C(C(=S)Nc2ccc(Cl)cc2)S1(=O)=O | -4 | 2 | 14 | 28* | 34 | -8
CCCCCOC(=O)C1C(c2ccccc2)C(C(=O)O)C1c1ccccc1 (centres undefined) | 7 | 0 | 2 | 10* | 2 | 10
O=C(OCc1ccccc1)N1CCC2CC1c1cc(-c3ccc4c(c3)OCO4)ccc12 (centres undefined) | 7 | 1 | -3 | 0 | 2 | 9
COc1cccc(N/C(SCc2ccccc2Cl)=C(/C#N)C(=O)NCc2cccs2)c1 | 9 | 7 | -8 | 13* | 0 | -2
COc1ccc(OC)c(S(=O)(=O)N/N=C\c2c[nH]c3ccccc23)c1 | 9 | 0 | -1 | 32* | 2 | 9
O=C(/C=C/c1ccc(Cl)cc1)Nc1ccc(CN2CCOCC2)cc1 | 8 | 3 | -3 | -2 | 1 | 63*
CCCCCC1CC(CC(=O)NC(=S)Nc2ccc([N+](=O)[O-])cc2)C(=O)O1 (centres undefined) | 9 | -2 | 3 | 15* | 3 | 9
Nc1ccc(C(=O)N/N=C/c2c[nH]c3ccccc23)cc1 | -7 | -2 | 6 | 21* | -1 | 2
Cc1cccc(Cn2c(SCCN3CCOCC3)nc3c2c(=O)n(C)c(=O)n3C)c1 | 1 | -2 | -2 | -1 | 1 | -3
Cc1ccccc1C[n+]1cccc2ccccc21 | -4 | -2 | -5 | 13* | -2 | 2
Cc1cccc(NC(=O)NCCN2CCCCC2)c1 | 8 | 1 | 1 | 1 | 0 | 38*
CC(C)N(Cc1ccccc1)C(=O)C1CCN(c2ncnc3c2nc2n3CCCCC2)CC1 | -2 | -2 | 6 | 10 | 1 | 4
Cc1cccc(CS(=O)(=O)c2ncc(Cl)c(C(=O)NCc3ccc4c(c3)OCO4)n2)c1 | -3 | -3 | 2 | 3 | -1 | 4
O=C(Cn1cnc2c(oc3ccccc32)c1=O)N1CCCc2ccccc21 | -2 | -1 | 3 | -3 | 0 | -9
COc1cccc(-c2noc(-c3cccs3)n2)c1 | 3 | -1 | -1 | 0 | 2 | 91*
CCCSc1ccc([C@@H]2[C@@H]3C(=O)N(CC)C(=O)[C@@H]3[C@]3(C(=O)OC)CCCCN23)cc1 | 13 | 3 | 4 | -4 | -1 | -9
COc1ccc(NC(=O)Cc2nnc(SCC(=O)Nc3ccc(F)cc3)n2C)cc1 | 5 | -1 | 3 | -2 | 1 | 3
Oc1[nH]c(=S)sc1/C=C1\C(c2ccccc2)=Nc2ccccc21 | -2 | 0 | -69 | 16* | 43 | 25
